Laboratory results reported in the M2OR odorant receptor database.

molecular target: T1, OR2W1 (Homo sapiens) (UniProt Q9Y3N9); settings: stereoisomer not certain
T1 sequence (whole entry): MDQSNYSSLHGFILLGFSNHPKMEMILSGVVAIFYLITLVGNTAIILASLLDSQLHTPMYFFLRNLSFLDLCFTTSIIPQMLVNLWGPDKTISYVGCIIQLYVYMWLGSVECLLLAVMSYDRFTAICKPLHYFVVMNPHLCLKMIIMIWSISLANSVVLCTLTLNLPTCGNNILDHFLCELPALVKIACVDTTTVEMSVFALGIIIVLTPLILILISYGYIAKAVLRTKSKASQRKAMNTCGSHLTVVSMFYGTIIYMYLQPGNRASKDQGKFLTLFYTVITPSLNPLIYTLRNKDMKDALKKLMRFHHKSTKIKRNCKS
Method in brief: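 Whether a receptor–molecule pair is responsive (active) rests on the original authors' judgment that its measured signal was statistically different from baseline. Pairs without that judgment are non-responsive (inactive). Sources used varied assay methods, commonly transient luciferase assays in mammalian cell lines.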

SMILES	odorant receptor agonist call;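 further: active if original authors judged signal statistically different from baseline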
CC=CC(=O)C(C)CC (stereo not given)	inactive
C=CCSC	inactive
CCCC=CC=O	inactive
Cc1occc1S	inactive
O=C(c1ccccc1)c1ccccc1	active
CCCCCCCCC(=O)O	active
CCCC(=O)C(C)=O	active
CCCCCCCCS	active
CCCCCC=O	inactive
CSCCCO	inactive
Cc1c[nH]c2ccccc12	inactive
CSCSC	inactive
CCCCCCCC1CCCC(=O)O1 (stereo not given)	inactive
CCC=CCC=O	inactive
CCCCCC1CCCC(=O)O1 (stereo not given)	inactive
CC=CC(=O)C1=C(C)CCCC1(C)C	inactive
Cc1occc(=O)c1O	inactive
O=C1CCOc2ccccc21	active

SMILES	odorant receptor agonist call;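 further: active if original authors judged signal statistically different from baseline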
CCCCCCC(=O)[O-].[H+]	inactive
CCCCC(=O)CC(C)=O	active
COC(=O)C(C)C	inactive
CCCCCCCCCS	active
CCC(=O)C(C)=O	inactive
CCCCCC(=O)CC	active
CC(=O)C(C)C(C)=O	inactive
CC(C)CO	inactive
CCCCC(C)CCC(=O)O (stereo not given)	inactive
C=CC(=O)CC	inactive
CC(=O)CC(=O)CC(C)C	active
CCC(C)C(=O)OC (stereo not given)	inactive
CSCCC=O	inactive
C=CC(=O)CC=CCC	inactive
CCCC(O)CC(=O)OCC (stereo not given)	inactive
CCCCCCCCC1CCC(=O)O1 (stereo not given)	inactive
Cc1ccc(O)cc1	inactive
